The source of these data is ChEMBL document CHEMBL1154192, “A series of 1, 2-coupled indane dimers with mast cell stabilisation and smooth muscle relaxation properties” (Eur J Med Chem, 2009).

The subject of test [1] is Ileum. As to the kind of experiment: Inhibition of calcium-induced contraction in guinea pig ileum at 10 uM. Format: functional. Conditions: Cavia porcellus. The essentials:
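Guinea-pig ileum was suspended in calcium-free Krebs solution containing 45 mM K+ and contracted by bringing bath calcium to 2.5 mM (sustained >40 min). At stable maximal contracture a single 1 × 10⁻⁵ M concentration was added. Inhibition is given as percentage of stimulated contraction, mean ± SEM, n = 6–12.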

In test [2] the test system is Mast cell. Put plainly: Inhibition of compound 48/80-induced histamine release in Wistar rat peritoneal mast cell at 20 uM treated 10 mins before compound 48/80 challenge. Format: functional. The essentials:
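Peritoneal cells were lavaged from female Wistar rats (250–350 g) into prewarmed (37 °C) HEPES-buffered salt solution, without purification. Cells were centrifuged, washed three times and held at 4 °C. Inhibition is given as percentage of stimulated release, mean ± SEM, n = 5–10.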

The test system of test [3] is Ileum. As to the kind of experiment: Inhibition of calcium-induced contraction in guinea pig ileum at 0.03 to 10 uM. Format: functional, tissue-based. Conditions: Cavia porcellus. In short, it runs like this:
(§1)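 Isolated guinea-pig ileum in high-potassium (45 mM), calcium-free modified Krebs solution. Sustained contractures (>40 min) were elicited by raising bath CaCl2 to 2.5 mM. Once contraction reached a stable maximum, compound was added cumulatively (3 × 10⁻⁸ – […]). IC50 was calculated from the concentration-effect curve.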

Test [4] concerns Ileum. As to the kind of experiment: Inhibition of calcium-induced contraction in guinea pig ileum. Format: functional, tissue-based. Conditions: Cavia porcellus. In short, it runs like this:
as §1

The test system of test [5] is Ileum. Put plainly: Inhibition of calcium-induced contraction in guinea pig ileum at 0.01 uM. The format is functional. Conditions: Cavia porcellus. The essentials:
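Isolated guinea-pig ileum in high-potassium (45 mM), calcium-free modified Krebs solution. Sustained (>40 min) contractures were elicited by raising bath calcium to 2.5 mM with CaCl2. At stable maximum, a single concentration (1 × 10^-8 M) was added. Inhibition was expressed as a percentage of stimulated values, mean ± SEM, n = 6.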

In test [6] the test system is Ileum. As to the kind of experiment: Inhibition of calcium-induced contraction in guinea pig ileum at 0.001 to 0.1 uM. Format: functional, tissue-based. Conditions: Cavia porcellus. The essentials: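 Isolated guinea-pig ileum in high-potassium (45 mM), calcium-free modified Krebs solution. CaCl2 was added to raise bath calcium to 2.5 mM, giving sustained (>40 min) contractures. At stable maximum, drug was added cumulatively at […] to 1 × 10^-7 M. Read-out was inhibition of contracture; IC50 was calculated from the concentration-effect curve.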

Broadly, the inhibition is the relative decrease from the control value, in per cent. Consider `O=C(O)CC1(C2=CCc3ccccc32)Cc2ccccc2C1=O` (stereo unspecified), for which the inhibition at 10 µM in test [1] stood at 1.8%. Besides, the inhibition at 20 µM in test [2] was found to be 10.3%.
`CCCCCC1(C2=CCc3ccccc32)Cc2ccccc2C1=O` (stereo unspecified): the inhibition at 10 µM in test [1] turned out to be 18%. The inhibition at 20 µM in test [2] is -3.2%.
In the same order, the values of `CCCC1(C2=CCc3ccccc32)Cc2ccccc2C1=O` (stereo unspecified) are 51.7% and 41.2%.
With `CC/C=C/CC1(C2=CCc3ccccc32)Cc2ccccc2C1O` (stereo unspecified), the inhibition at 10 µM in test [1] came out at 25.6%. The inhibition at 20 µM in test [2] is 49.7%.
For `O=C1c2ccccc2CC1(Cc1ccccc1)C1=CCc2ccccc21` (stereo unspecified), the inhibition at 10 µM in test [1] is 18.9%. In addition, the inhibition at 20 µM in test [2] is 24.7%.
On to `CCCC1(C2=CCc3ccccc32)Cc2ccccc2C1O` (stereo unspecified), for which, in test [1], the inhibition at 10 µM was 34.3%. The inhibition at 20 µM in test [2] was -26%.
The matching figures for `CC/C=C/CC1(C2=CCc3ccccc32)Cc2ccccc2C1=O` (stereo unspecified): 19.9% and 32.5%.
A word on the IC50: it is the midpoint of a concentration-inhibition curve. As for `C=CCC1(C2=CCc3ccccc32)Cc2ccccc2C1O` (stereo unspecified), the inhibition at 10 µM in test [1] came to 79.5%. Besides, the IC50 in test [3] and in test [4] was 6200 nM throughout. In test [2], the inhibition at 20 µM was -35.5%.
With `CCC1(C2=CCc3ccccc32)Cc2ccccc2C1=O` (stereo unspecified), in test [1], the inhibition at 10 µM was found to be 49.6%. Further, the inhibition at 20 µM in test [2] came to 19.4%.
The matching figures for `CC1(C2=CCc3ccccc32)Cc2ccccc2C1=O` (stereo unspecified): 41.3% and 15.6%.
The matching figures for `COC(=O)CC1(C2=CCc3ccccc32)Cc2ccccc2C1=O` (stereo unspecified): 20.5% and 21.9%.
The matching figures for `COC(=O)c1ccc(CC2(C3=CCc4ccccc43)Cc3ccccc3C2=O)cc1` (stereo unspecified): 31.5% and -27.8%.
For `O=C(O)c1cc(=O)c2c(OCC(O)COc3cccc4oc(C(=O)O)cc(=O)c34)cccc2o1` [CROMOLYN SODIUM], the inhibition at 20 µM in test [2] turned out to be 9.1%.
`COC(=O)C1=C(C)NC(C)=C(C(=O)OC)C1c1ccccc1[N+](=O)[O-]` [NIFEDIPINE]: in test [5], the inhibition at 0.01 µM was found to be 48.1%. Further, the IC50 in test [6] and in test [4] was 14.7 nM in each case.
In the case of `Cc1cc2c(c(C)c1CCO)C(=O)C(C)(C)C2` [PTEROSIN Z], the IC50 in test [4] is 1300 nM.
